Experimental data published in ChEMBL document CHEMBL5104125, “Copper chelating cyclic peptidomimetic inhibits Aβ fibrillogenesis” (RSC Med Chem, 2022).
Calls of active or inactive are those of the source. No cut-off for these calls is given here. Where a SMILES comes first, the peptide text is derived from it. [ ]: non-standard residue; d: D form. The star is where a group is joined. X1 = CCN(CC)c1ccc2c(-c3ccc(C(=O)*)cc3)c3ccc(N(CC)CC)cc3[o+]c2c1; Sar = CNCC(=O)O

Assays:
[1] = molecular target: Amyloid-beta precursor protein (Homo sapiens) (UniProt P05067); assay: Inhibition of amyloid beta (1 to 40) (unknown origin) aggregation at 0.5 M incubated for 6 days by thioflavin S based fluorescence analysis relative to control; conditions: time 6.0 day
[2] = molecular target: Amyloid-beta precursor protein (Homo sapiens) (UniProt P05067); assay: Inhibition of amyloid beta (1 to 40) (unknown origin) aggregation at 1 M incubated for 6 days by thioflavin S based fluorescence analysis relative to control; conditions: time 6.0 day
[3] = molecular target: Amyloid-beta precursor protein (Homo sapiens) (UniProt P05067); assay: Inhibition of amyloid beta (1 to 40) (unknown origin) aggregation at 2 M incubated for 6 days by thioflavin S based fluorescence analysis relative to control; conditions: time 6.0 day
How it was run: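 Aβ1-40 (40 μM) co-incubated with 0.5-, 1- or 2-fold molar excess of peptide in PBS pH 7.4 at 37 °C for six days; ThT fluorescence monitored over time. Experiment done thrice, with two sets per solution and three readings per set.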

[4] = Cytotoxicity against mouse Neuro2a cells assessed as reduction in cell viability by MTT assay; type: toxicity, cell-based, N2a
How it was run: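 Neuro2a mouse neuronal cells treated with fluorescently labelled peptides; viability read by MTT after 24 h. IC50 calculated from linear regression of viability versus concentration.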

[5] = Drug uptake in mouse Neuro2a cells assessed as drug co-localization in cell at 100 uM in presence of MA.beta-RhB by confocal microscopy; type: ADME, cell-based; conditions: n2a
How it was run: (§1)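 Neuro2a cells treated with fluorescein- or Rhodamine B-labelled peptide at 100 μM, alone or together. Green and red fluorescence imaged in bright and dark field at 20×. Co-localization checked by confocal imaging at 63×, with green and red channels captured separately and then merged.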

[6] = Drug uptake in mouse Neuro2a cells assessed as drug internalization in cell membrane at 100 uM by confocal microscopy; type: ADME; conditions: n2a; how it was run: as §1
[7] = species on record: Homo sapiens; assay: Binding affinity to Rhodamine B labelled amyloid beta (9-21 residues) (unknown origin) assessed as increase in fluorescence intensity of Rhodamine B at 20 uM incubated for 24 hrs by FRET analysis (Rvb= 601 nm)
How it was run: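 FRET between fluorescein-labelled cyclic peptide (donor) and Rhodamine B-labelled Aβ9-21 model peptide (acceptor), mixed 1:1, ~20 μM each in PBS (50 mM, pH 7.4), incubated 24 h at 37 °C. Donor and mixture excited at 492 nm, acceptor alone at 567 nm; emission spectra recorded. Representative of several independent repeats.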

[8] = Drug uptake in mouse Neuro2a cells assessed as drug co-localization in cell at 100 uM in presence of PA19fCP-FI by confocal microscopy; type: ADME, cell-based; conditions: n2a; how it was run: as §1
[9] = Drug uptake in mouse Neuro2a cells assessed as drug internalization in cytoplasm at 100 uM by confocal microscopy; type: ADME; conditions: n2a; how it was run: as §1
[10] = molecular target: Amyloid-beta precursor protein (Homo sapiens) (UniProt P05067); assay: Inhibition of amyloid beta (1 to 40) (unknown origin) aggregation assessed as bright green-gold birefringence at 2 M incubated for 6 days by Congo-red staining based image analysis; conditions: time 6.0 day
How it was run: (§2)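 Aβ1-40 (40 μM) co-incubated with 2-fold molar excess of peptide in PBS pH 7.4 at 37 °C for six days. TEM images (200 nm scale) and Congo red-stained birefringence images (20 μm scale) captured.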

[11] = molecular target: Amyloid-beta precursor protein (Homo sapiens) (UniProt P05067); assay: Inhibition of amyloid beta (1 to 40) (unknown origin) aggregation assessed as reduction in beta sheet conformation at 2 M incubated for 6 days by circular dichroism analysis; conditions: time 6.0 day
[12] = molecular target: Amyloid-beta precursor protein (Homo sapiens) (UniProt P05067); assay: Inhibition of amyloid beta (1 to 40) (unknown origin) aggregation assessed as reduction in beta sheet conformation at 2 M incubated for 6 days by FTIR analysis; conditions: time 6.0 day
[13] = molecular target: Amyloid-beta precursor protein (Homo sapiens) (UniProt P05067); assay: Inhibition of amyloid beta (1 to 40) (unknown origin) aggregation assessed as reduction in fibrillar assembly at 2 M incubated for 6 days by TEM analysis; conditions: time 6.0 day; how it was run: as §2
[14] = Metal chelating activity assessed as compound-Cu2+ complex formation by measuring red shift at 1:1 ratio in presence of CuSO4 by UV-Vis spectra analysis (Rvb= 265 nm)
[15] = species on record: Homo sapiens; assay: Metal chelating activity assessed as extraction of Cu2+ from amyloid beta (1 to 40) (unknown origin)-Cu2+ complex by measuring fluorescence of Tyr10 at 80 uM incubated for 36 hrs by tyrosine intrinsic fluorescence assay
How it was run: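 Aβ1-40 (40 μM) in PBS (50 mM, pH 7.4), with Cu2+ added at 40 μM, then peptide at 80 μM (1:1:2). Tyr10 intrinsic fluorescence emission read at 308 nm and expressed as normalized fluorescence intensity.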

[16] = molecular target: Amyloid-beta precursor protein (Homo sapiens) (UniProt P05067); assay: Inhibition of Cu2+ induced amyloid beta (1 to 40) (unknown origin) aggregation assessed as reduction in fibrils at 80 uM incubated for 36 hrs in presence of CuSO4 by thioflavin S based fluorescence analysis; conditions: in the assay text read “thioflavin T” for “thioflavin S”
How it was run: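 Aβ1-40 (40 μM) with CuSO4 (40 μM) and test peptide (80 μM) in PBS pH 7.4, 37 °C, 36 h. ThT fluorescence read at ex 440 nm / em 485 nm, with ThT-plus-PBS reference subtracted. Mean of three independent experiments ± SD.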

[17] = Metal chelating activity assessed as compound-Cu2+ complex formation by measuring exothermic event at 50 uM in presence of CuSO4 by isothermal titration calorimetry assay
How it was run: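 ITC at 27 °C in 20 mM Tris-HCl pH 7.4. Metal solution (1.5 mM) in the syringe was titrated into peptide (50 μM) in the cell over 30 injections. Heats of dilution of metal into buffer were subtracted. ΔH, ΔS, K and n were fitted with a sequential two-site binding model.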

[18] = Metal chelating activity assessed as compound-Cu2+ complex formation by measuring red shift at 2:1 ratio in presence of CuSO4 by UV-Vis spectra analysis (Rvb= 264 nm)
[19] = Metal chelating activity assessed as compound-Cu2+ complex formation by measuring deviation in g values at 1 to 2 M in presence of CuSO4 by electron spin resonance analysis; conditions: dose 1-2 M
How it was run: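 ESR spectra recorded at room temperature on Cu2+ solution (5 mM) alone and with 1- or 2-fold molar ratio of peptide; g values read.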

[20] = Metal chelating activity assessed as compound-Zn2+ complex formation by measuring red shift at 2:1 ratio in presence of ZnCl2 by UV-Vis spectra analysis (Rvb= 264 nm)
[21] = molecular target: Amyloid-beta precursor protein (Homo sapiens) (UniProt P05067); assay: Inhibition of amyloid beta (1 to 40) (unknown origin) aggregation assessed as off-pathway aggregated species at 80 uM incubated upto 24 hr by TEM analysis; conditions: TDE = time-dependent effect
How it was run: (§3)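 Aβ1-40 (40 μM) alone or with 2 equivalents of peptide, incubated at pH 7.4, 37 °C. DLS size distribution and TEM morphology (500 nm scale) recorded at 1, 6, 12 and 24 h.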

[22] = molecular target: Amyloid-beta precursor protein (Homo sapiens) (UniProt P05067); assay: Inhibition of amyloid beta (1 to 40) (unknown origin) aggregation assessed as increase in size of off-target aggregated species at 80 uM incubated upto 24 hr by DLS analysis; how it was run: as §3
[23] = test system: Lipid bilayer; assay: Inhibition of membrane destabilization in carboxyfluorescein dye entrapped large unilamellar vesicle assessed as decrease in amyloid beta (1-40) induced carboxyfluorescein leakage upto 48 hrs by TEM analysis; conditions: in the assay text read “by fluorescence analysis” for “by TEM analysis”
How it was run: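 Carboxyfluorescein-loaded LUVs in PBS (50 mM) exposed to pre-incubated Aβ1-40 alone or Aβ1-40 with peptide (1:2). Final lipid 50 μM, Aβ1-40 2.5 μM (peptide:lipid 1:20), 37 °C. Dye leakage measured by fluorescence at intervals from 1 to 48 h; untreated LUV as control.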

[24] = Metal chelating activity assessed as compound-Zn2+ complex formation by measuring red shift at 1:1 ratio in presence of ZnCl2 by UV-Vis spectra analysis (Rvb= 265 nm)
[25] = molecular target: Amyloid-beta precursor protein (Homo sapiens) (UniProt P05067); assay: Inhibition of Cu2+ induced amyloid beta (1 to 40) (unknown origin) aggregation assessed as disapperance of fibrillar assembly at 80 uM incubated for 36 hrs by TEM analysis
How it was run: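 Aβ1-40 (40 μM) incubated with CuSO4 (40 μM) and test peptide (80 μM) in PBS pH 7.4 at 37 °C for 36 h, then imaged by TEM. Representative image from several repeats.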

Chain of Amyloid-beta precursor protein (Homo sapiens) (P05067 whole entry): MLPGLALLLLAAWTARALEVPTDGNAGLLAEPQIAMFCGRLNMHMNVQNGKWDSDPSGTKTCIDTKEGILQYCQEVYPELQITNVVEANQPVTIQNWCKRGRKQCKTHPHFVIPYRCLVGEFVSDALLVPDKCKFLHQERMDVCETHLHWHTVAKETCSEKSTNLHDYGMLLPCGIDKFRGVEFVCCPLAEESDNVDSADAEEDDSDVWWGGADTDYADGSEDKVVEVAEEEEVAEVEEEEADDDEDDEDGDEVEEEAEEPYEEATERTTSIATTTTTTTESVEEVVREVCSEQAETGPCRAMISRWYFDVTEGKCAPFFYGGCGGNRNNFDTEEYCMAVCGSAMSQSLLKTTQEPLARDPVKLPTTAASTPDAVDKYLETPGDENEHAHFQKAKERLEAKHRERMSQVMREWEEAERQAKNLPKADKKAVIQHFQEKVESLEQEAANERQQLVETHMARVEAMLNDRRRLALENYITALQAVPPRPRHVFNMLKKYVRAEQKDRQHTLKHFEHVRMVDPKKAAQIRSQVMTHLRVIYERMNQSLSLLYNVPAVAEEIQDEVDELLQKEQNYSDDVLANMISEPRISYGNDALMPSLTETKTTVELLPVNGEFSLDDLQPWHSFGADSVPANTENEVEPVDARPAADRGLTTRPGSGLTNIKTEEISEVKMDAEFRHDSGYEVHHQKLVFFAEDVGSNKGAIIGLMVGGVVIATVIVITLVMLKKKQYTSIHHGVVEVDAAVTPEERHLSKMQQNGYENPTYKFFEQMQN

| Compound | inhibition [1] | inhibition [2] | inhibition [3] | IC50 [4] | inhibition [10] | inhibition [11] | inhibition [12] | inhibition [13] | further results |
| --- | --- | --- | --- | --- | --- | --- | --- | --- | --- |
| CC(=O)N[C@@H](CCCCN)C(=O)N[C@@H](CC(C)C)C(=O)N[C@H](C(=O)N[C@H](Cc1ccccc1)C(=O)N[C@@H](Cc1ccccc1)C(=O)N[C@@H](C)C(=O)N[C@@H](CCC(N)=O)C(=O)O)C(C)C | 7.9% | 15.1% | 27.2% |  |  |  |  |  |  |
| CC(C)C[C@@H]1NC(=O)[C@H](CCCCNC(=O)c2ccccn2)NC(=O)[C@H](CCCCNC(=S)Nc2ccc(-c3c4ccc(=O)cc-4oc4cc(O)ccc34)c(C(=O)O)c2)NC(=O)[C@H](CCC(N)=O)NC(=O)[C@H](C)NC(=O)[C@H](Cc2ccccc2)NC(=O)[C@@H](Cc2ccccc2)NC(=O)[C@H](C(C)C)NC1=O |  |  |  | 200 µM |  |  |  |  | Drug uptake [5]: Active; Drug uptake [6]: Active; OD [7]: 604 nm |
| CCN(CC)c1ccc2c(-c3ccc(C(=O)N(C)CC(=O)NCC(=O)N[C@@H](Cc4ccc(O)cc4)C(=O)N[C@@H](CCC(=O)O)C(=O)N[C@H](C(=O)N[C@@H](Cc4c[nH]cn4)C(=O)N[C@@H](Cc4c[nH]cn4)C(=O)N[C@@H](CCC(N)=O)C(=O)N[C@@H](CCCCN)C(=O)N[C@@H](CC(C)C)C(=O)N[C@H](C(=O)N[C@@H](Cc4ccccc4)C(=O)N[C@@H](Cc4ccccc4)C(=O)N[C@@H](C)C(=O)NCC(N)=O)C(C)C)C(C)C)cc3)c3ccc(N(CC)CC)cc3[o+]c2c1 (X1-[Sar]GYEVHHQKLVFFAG-NH2) |  |  |  | 150 µM |  |  |  |  | Drug uptake [8]: Active; Drug uptake [9]: Active |
| CC(C)C[C@@H]1NC(=O)[C@H](CCCCN)NC(=O)[C@H](CCC(N)=O)NC(=O)[C@H](C)NC(=O)[C@H](Cc2ccccc2)NC(=O)[C@@H](Cc2ccccc2)NC(=O)[C@H](C(C)C)NC1=O | 25.2% | 47.9% | 73.7% |  | Active | 74% | 74% | Active |  |
| CC(C)C[C@@H]1NC(=O)[C@H](CCCCNC(=O)c2ccccn2)NC(=O)[C@H](CCC(N)=O)NC(=O)[C@H](C)NC(=O)[C@H](Cc2ccccc2)NC(=O)[C@@H](Cc2ccccc2)NC(=O)[C@H](C(C)C)NC1=O | 32.4% | 52.6% | 85.6% |  | Active | 85% | 85% | Active | OD [14]: 271 nm; Activity [15]: 84.3%; inhibition [16]: Active; Activity [17]: Active; OD [18]: 270 nm; Activity [19]: Active; OD [20]: 267 nm; inhibition [21]: Tde; inhibition [22]: Active; inhibition [23]: Active; OD [24]: 268 nm; inhibition [25]: Active |
